# Results: ChEMBL document CHEMBL1139507, “Application of phosphoramidate pronucleotide technology to abacavir leads to a significant enhancement of antiviral potency” (J Med Chem, 2005)
# Values joined by “and” are separate entries in the source; they are usually repeats but may differ in a detail not shown here. Equal values may be shown once.
# Experiments:
# Human alphaherpesvirus 1 [1] = assay: Effective concentration against thymidine kinase deficient herpes simplex virus (HSV-1) in B2006 strain; details: Human alphaherpesvirus 1, B2006
# [2] = Area under the plasma concentration-time curve in monkey after intravenous dosage; format: ADME; details: cercopithecidae
# Outline: (§1)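 Female cynomolgus monkeys (three, 2.0-3.2 kg) received the succinate salt at 11.5 mg/kg (17.3 µmol/kg), 2.3 mg/mL in 10% DMSO/90% saline, 5 mL/kg, iv on day 1 and orally on day 8 (1-week washout); fasted overnight to ~4 h postdose. Serial plasma to 24 h, acetonitrile deproteination, LC/MS/MS of prodrug, alaninyl-ABC-MP, ABC-MP, ABC, CBV; noncompartmental analysis.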
# HEL = assay: Cytostatic concentration required to inhibit HEL cell proliferation; format: functional; details: Homo sapiens
# Outline: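 HEL cell proliferation measured in presence of compound; CC50 = 50% cytostatic concentration inhibiting HEL cell proliferation by 50%.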
# [3] = test system: Human immunodeficiency virus 1; assay: Effective concentration against human immunodeficiency virus type 1 in CEM cells; format: functional, organism-based; details: Human immunodeficiency virus 1, CCRF-CEM
# Outline: (§2)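 HIV-1- and HIV-2-induced cytopathicity in CEM cell cultures, scored at day 4 by microscopic examination of virus-induced giant cell formation; EC50 = concentration inhibiting cytopathicity by 50%.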
# [4] = test system: Human immunodeficiency virus 2; assay: Ratio of CC50 to that of EC50 against human immunodeficiency virus type 2 in CEM cells; format: functional, CCRF-CEM
# [5] = Apparent half life value in monkey after oral dosage; format: ADME, organism-based; details: cercopithecidae, in vivo, read-out: T1/2 app (converted)
# Outline: as §1
# Hepatitis B virus [6] = assay: Effective concentration againstHBV in Hep G2.2.15 cells; format: functional, organism-based, HepG2 2.2.15; details: Hepatitis B virus, HepG2 2.2.15
# Outline: (§3)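 Anti-HBV activity assayed in HepG2 2.2.15 human hepatoma cells, which constitutively produce HBV; EC50 = 50% effective concentration.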
# [7] = test system: Human immunodeficiency virus 1; assay: Effective concentration against human immunodeficiency virus type 1 in PBL cells; format: functional, organism-based; details: Human immunodeficiency virus 1, PBL
# HepG2 [8] = assay: Cytostatic concentration required to inhibit Hep G2.2.15 cell proliferation; format: functional, Homo sapiens
# Outline: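 Growth inhibition of HepG2 2.2.15 human hepatoma cells (constitutively HBV-producing) measured; CC50 = 50% cytostatic concentration.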
# [9] = test system: Moloney murine sarcoma virus; assay: Effective concentration against murine moloney sarcoma virus in C3H/3T3 cells; format: functional, organism-based
# [10] = Terminal elimination half-life in monkey after intravenous dosage; NA = not applicable; format: ADME, organism-based; details: cercopithecidae, in vivo
# Outline: as §1
# Human alphaherpesvirus 1 [11] = assay: Effective concentration against thymidine kinase competent herpes simplex virus (HSV-1) in […]; format: functional, organism-based
# Outline: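 Confluent HEL cell cultures inoculated with 100 CCID50 of HSV-1 (KOS), HSV-2 (G) or HSV-1 TK- (B2006, VMW-1837); after 1 h adsorption, residual virus removed and cells incubated with varying compound concentrations; cytopathicity recorded once complete in virus controls; EC50 = concentration inhibiting HSV-induced cytopathicity by 50%.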
# [12] = Time of maximum concentration was observed in monkey after oral dosage; format: ADME, organism-based; details: cercopithecidae, in vivo
# Outline: as §1
# [13] = test system: Human immunodeficiency virus 2; assay: Effective concentration against human immunodeficiency virus type 2 in CEM cells; format: functional, organism-based; details: Human immunodeficiency virus 2, CCRF-CEM
# Outline: as §2
# Hepatitis B virus [14] = assay: Effective concentration against HBV in Hep G2.2.15 cells; format: functional, organism-based, HepG2 2.2.15; details: Hepatitis B virus, HepG2 2.2.15
# Outline: as §3
# [15] = Area under the plasma concentration-time curve in monkey after peroral dosage; format: ADME; details: cercopithecidae, po
# Outline: as §1
# [16] = test system: Human immunodeficiency virus 2; assay: Effective concentration against human immunodeficiency virus type 2 (ROD) in CEM cells; format: functional, organism-based; details: Human immunodeficiency virus 2, CCRF-CEM
# Outline: as §2
# C3H/3T3 = assay: Cytostatic concentration required to inhibit C3H/3T3 cell proliferation; format: functional; details: Mus musculus
# Human alphaherpesvirus 2 = assay: Effective concentration against thymidine kinase competent herpes simplex virus (HSV-2) in […]
# CCRF-CEM [17] = assay: Cytostatic concentration required to inhibit CEM cell proliferation; format: functional; details: Homo sapiens
# Human alphaherpesvirus 1 [18] = assay: Effective concentration against thymidine kinase deficient herpes simplex virus (HSV-1) in VMW-1837 strain; details: Human alphaherpesvirus 1, VMW-1837
# HepG2 [19] = assay: Cytostatic concentration required to inhibit Hep G2 cell proliferation; format: functional; details: Homo sapiens
# CCRF-CEM [20] = assay: Intracellular concentration of metabolites (ABCMP) from 6-8 hrs in CEM cells after incubation with the compound (10 uM); format: functional, cell-based; details: Homo sapiens
# Outline: (§4)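 CEM T4 lymphocytes seeded at (2-4) × 10⁵ cells/mL in RPMI-1640 with 10% fetal calf serum, 2 mM L-glutamine, 0.075% NaHCO₃. They were exposed 24 h to 10 µM [³H]abacavir or 1.1 µM ³H-ProTide (5 µCi/5 mL), washed twice in cold medium, and extracted with cold methanol/water 60:40. Metabolites were separated by SAX HPLC, (NH₄)H₂PO₄ pH 5.0 gradient 0.005-0.30 M, with fractions by retention time in min. Results are pmol/10⁹ cells.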
# CCRF-CEM [21] = assay: Intracellular concentration of metabolites (CBVTP) from 35-38 hrs in CEM cells after incubation with the compound (10 uM); format: functional, cell-based; details: Homo sapiens
# Outline: as §4
# [22] = test system: Human immunodeficiency virus 1; assay: Ratio of CC50 to that of EC50 against human immunodeficiency virus type 1 in CEM cells; format: functional, CCRF-CEM
# Hepatitis B virus [23] = assay: Effective concentration against hepatitis B virus in Hep G2.2.15 cells; format: functional, organism-based; details: HepG2 2.2.15
# Outline: as §3
# CCRF-CEM [24] = assay: Intracellular concentration of metabolites (CBVMP +alaninyl-ABCMP) from 11-13 hrs in CEM cells after incubation with the compound (10 uM); format: functional, cell-based; details: Homo sapiens
# Outline: as §4
# CCRF-CEM [25] = assay: Intracellular concentration of metabolites (ABC + proABC + CBV) from 2-3 hrs in CEM cells after incubation with the compound (10 uM); format: functional, cell-based; details: Homo sapiens
# Outline: as §4
# [26] = Terminal elimination half-life in monkey after intravenous dosage; NA=not applicable; format: ADME, organism-based; details: cercopithecidae, in vivo
# Outline: as §1
# CCRF-CEM [27] = assay: Intracellular concentration of metabolites (CBVDP) from 19-21 hrs in CEM cells after incubation with the compound (10 uM); format: functional, cell-based; details: Homo sapiens
# Outline: as §4
# CCRF-CEM [28] = assay: Intracellular concentration of metabolites (CBV-MP) from 11-13 hrs in CEM cells after incubation with the compound (10 uM); format: functional, cell-based; details: Homo sapiens
# Outline: as §4
# [29] = test system: Human immunodeficiency virus 2; assay: Effective concentration against human immunodeficiency virus type 2 in MT-4 cells; format: functional, organism-based; details: Human immunodeficiency virus 2, MT4
# MT4 = assay: Cytostatic concentration required to inhibit MT-4 cell proliferation; format: functional, Homo sapiens
# CCRF-CEM [30] = assay: Intracellular concentration of metabolites (ABC +CBV) from 2-3 hrs in CEM cells after incubation with the compound (10 uM); format: functional, cell-based; details: Homo sapiens
# Outline: as §4
# [31] = test system: Human immunodeficiency virus 1; assay: Effective concentration against human immunodeficiency virus type 1 in MT-4 cells; format: functional, organism-based, MT4
# [32] = Terminal elimination half-life in monkey after administration of intravenous dosage; format: ADME, organism-based; details: cercopithecidae, in vivo
# Outline: as §1
# [33] = Oral bioavailability in monkey after oral dosage; format: ADME, organism-based; details: cercopithecidae, in vivo
# Outline: as §1
# [34] = Area under the plasma concentration-time curve in monkey after administration of intravenous dosage; format: ADME; details: cercopithecidae
# Outline: as §1
# [35] = Total plasma clearance in monkey after administration of intravenous dosage; (n=3); format: ADME, organism-based; details: cercopithecidae
# Outline: as §1
Structure (SMILES),EC50 (Human alphaherpesvirus 1 [1]),AUC [2],CC50 (HEL),EC50 [3],SI [4],half-life [5],EC50 (Hepatitis B virus [6]),EC50 [7],"CC50 (HepG2 [8]; Homo sapiens, HepG2)",EC50 [9],T1/2 [10],EC50 (Human alphaherpesvirus 1 [11]),Tmax [12],EC50 (Hepatitis B virus [14]),AUC [15],EC50 [16],CC50 (C3H/3T3),EC50 (Human alphaherpesvirus 2),CC50 (CCRF-CEM [17]),EC50 (Human alphaherpesvirus 1 [18]),also measured
Nc1nc2c(ncn2[C@H]2C=C[C@@H](CO)C2)c(=O)[nH]1 [CARBOVIR],50 µM,0.7 µM·h,15 µM,2 µM,68,6 h,10 µM,0.03 µM,150 µM,6 µM,Not Active,5 µM,4.7 h,10.5 µM,0.4 µM·h,2.3 µM,> 20 µM,8 µM,160 µM,13 µM,EC50 [13]: 2.3 µM; CC50 (HepG2 [19]): 150 µM
Nc1nc(NC2CC2)c2ncn([C@H]3C=C[C@@H](COP(=O)(O)O)C3)c2n1,20 µM,0.4 µM·h,110 µM,0.07 µM,150,–,–,0.008 µM,17 µM,1.6 µM,–,20 µM,1.3 h,–,–,0.09 µM,> 4 µM,20 µM,13 µM,20 µM,Concentration (pmol/10E9 cells) (CCRF-CEM [20]): 280; Concentration (pmol/10E9 cells) (CCRF-CEM [21]): 3020; SI [22]: 190; EC50 (Hepatitis B virus [23]): 0.55 µM; Concentration (pmol/10E9 cells) (CCRF-CEM [24]): 12400; Concentration (pmol/10E9 cells) (CCRF-CEM [25]): 5000; T1/2 [26]: Not Active; Concentration (pmol/10E9 cells) (CCRF-CEM [27]): 3490
Nc1nc(NC2CC2)c2ncn([C@H]3C=C[C@@H](CO)C3)c2n1 [ABACAVIR],900 µM,6 µM·h,200 µM,1.9 µM,26,2.6 h,5.6 µM,0.2 µM,–,8.8 µM,Not Active,900 µM,3 h,5.6 µM,6 µM·h,3 µM,> 20 µM,900 µM,78 µM,320 µM,Concentration (pmol/E109 cells) (CCRF-CEM [20]): 5.8; Concentration (pmol/E109 cells) (CCRF-CEM [28]): 108; Concentration (pmol/E109 cells) (CCRF-CEM [21]): 82; CC50 (HepG2 [8]): 17 µM and 110 µM; EC50 [29]: 7.3 µM; SI [22]: 41; CC50 (MT4): 192 µM and 89 µM; EC50 [13]: 3 µM; Concentration (pmol/E109 cells) (CCRF-CEM [30]): 762; EC50 ([31]; mt4): 5.9 µM and 2.15 µM; Concentration (pmol/E109 cells) (CCRF-CEM [27]): 42; CC50 (HepG2 [19]): 110 µM
C[C@@H](NP(=O)(O)OC[C@@H]1C=C[C@H](n2cnc3c(NC4CC4)nc(N)nc32)C1)C(=O)O,–,9.2 µM·h,–,1.2 µM,–,0.8 h,–,–,–,–,Not Active,–,1.3 h,5 µM,2.6 µM·h,–,–,–,8.6 µM,–,"EC50 [29]: 3.4 µM; CC50 (MT4; Homo sapiens, MT4): 2.1 µM; EC50 ([31]; Human immunodeficiency virus 1, MT4): 6.6 µM; CC50 (HepG2 [19]): 11 µM"
CCOC(=O)[C@H](C)NP(=O)(OC[C@@H]1C=C[C@H](n2cnc3c(NC4CC4)nc(N)nc32)C1)Oc1ccccc1 (stereo not given in full),–,–,–,–,–,0.4 h,–,–,–,–,–,–,0.8 h,–,0.7 µM·h,–,–,–,–,–,half-life [32]: 6.6 min; bioavailability [33]: 22%; AUC [34]: 2.7 µM·h; clearance [35]: 113 mL/min/kg
COC(=O)[C@@H](C)NP(=O)(OC[C@@H]1C=C[C@H](n2cnc3c(O)nc(N)nc32)C1)Oc1ccccc1 (stereo not given in full),> 800 µM,–,160 µM,1.3 µM,26,–,0.51 µM,0.2 µM,200 µM,8.8 µM,–,480 µM,–,–,–,3 µM,> 20 µM,480 µM,78 µM,480 µM,SI [22]: 41
